ChEMBL document CHEMBL2417515, “Microwave assisted synthesis of some hybrid molecules derived from norfloxacin and investigation of their biological activities” (Eur J Med Chem, 2013)
Values after ≈ are worked out from the molar mass of the structure shown. Active and inactive are the calls of the source. The calls are words filed in the database; no cut-off is given here.

Key:
Candida albicans = assay: Antimicrobial activity against Candida albicans ATCC 60193 after 18 to 24 hrs by double microdilution method; type: functional
Bacillus cereus = assay: Antimicrobial activity against Bacillus cereus 702 Roma after 18 to 24 hrs by double microdilution method; type: functional
Summary of the method: (§1)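 Twofold broth microdilution in Mueller-Hinton broth, pH 7.3. Compounds come from 20.000 µg/mL stocks in hexane. […] Ampicillin serves as reference drug and DMSO diluted 1:10 as solvent control.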

Saccharomyces cerevisiae = assay: Antimicrobial activity against Saccharomyces cerevisiae RSKK 251 after 18 to 24 hrs by double microdilution method; type: functional
Staphylococcus aureus = assay: Antimicrobial activity against Staphylococcus aureus ATCC 25923 after 18 to 24 hrs by double microdilution method; type: functional; summary of the method: as §1
Pseudomonas aeruginosa = assay: Antimicrobial activity against Pseudomonas aeruginosa ATCC 43288 after 18 to 24 hrs by double microdilution method; type: functional; summary of the method: as §1
Enterococcus faecalis = assay: Antimicrobial activity against Enterococcus faecalis ATCC 29212 after 18 to 24 hrs by double microdilution method; type: functional; summary of the method: as §1
[1] = test system: Yersinia pseudotuberculosis; assay: Antimicrobial activity against Yersinia pseudotuberculosis ATCC 911 after 18 to 24 hrs by double microdilution method; type: functional
Summary of the method: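 Double broth microdilution MIC (µg/mL). Mueller-Hinton broth pH 7.3; plates incubated 18–24 h at 35 °C. Compounds dissolved in […] as 20.000 µg/mL stock. Ampicillin as reference antibacterial; DMSO diluted 1:10 as solvent control.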

[2] = test system: Mycolicibacterium smegmatis; assay: Antimicrobial activity against Mycobacterium smegmatis ATCC 607 after 48 to 72 hrs by double microdilution method; type: functional
Urease = Urease (Canavalia ensiformis, UniProt P07374); assay: Inhibition of Jack bean urease using urea as substrate assessed as production of ammonia after 15 mins
Urease, sequence (P07374 whole entry): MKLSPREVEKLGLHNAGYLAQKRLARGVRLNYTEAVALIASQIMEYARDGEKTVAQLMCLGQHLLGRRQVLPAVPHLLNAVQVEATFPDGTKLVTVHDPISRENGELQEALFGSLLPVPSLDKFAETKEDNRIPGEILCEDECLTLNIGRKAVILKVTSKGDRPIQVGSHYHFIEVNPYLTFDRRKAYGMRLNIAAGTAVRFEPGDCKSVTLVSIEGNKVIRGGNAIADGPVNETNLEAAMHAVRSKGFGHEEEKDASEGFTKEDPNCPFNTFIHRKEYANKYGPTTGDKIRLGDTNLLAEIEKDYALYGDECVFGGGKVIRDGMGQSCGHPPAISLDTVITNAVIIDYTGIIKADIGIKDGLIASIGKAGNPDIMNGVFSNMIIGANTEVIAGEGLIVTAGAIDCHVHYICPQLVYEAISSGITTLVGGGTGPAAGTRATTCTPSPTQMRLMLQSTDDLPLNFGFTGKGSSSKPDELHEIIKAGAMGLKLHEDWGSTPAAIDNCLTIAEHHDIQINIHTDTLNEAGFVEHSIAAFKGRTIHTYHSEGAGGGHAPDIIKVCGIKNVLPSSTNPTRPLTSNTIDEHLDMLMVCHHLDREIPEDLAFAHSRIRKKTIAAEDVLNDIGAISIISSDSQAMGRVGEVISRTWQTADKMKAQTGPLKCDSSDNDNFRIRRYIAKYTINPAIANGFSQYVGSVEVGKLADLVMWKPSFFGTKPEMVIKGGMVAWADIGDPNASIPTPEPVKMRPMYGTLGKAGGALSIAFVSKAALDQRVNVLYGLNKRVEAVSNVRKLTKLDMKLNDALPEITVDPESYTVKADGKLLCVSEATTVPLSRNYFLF
Summary of the method: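 Jack bean urease in buffer (100 mM urea, 0.01 M K2HPO4, 1 mM EDTA, 0.01 M LiCl, pH 8.2) incubated with compound 15 min at room temperature. Ammonia read by indophenol method (phenol/nitroprusside plus NaOH/NaOCl), absorbance 625 nm after 20 min. % inhibition = 100 − (OD test/OD control)×100. IC50 from serial concentrations (250 to 0.114 µg/mL), triplicate; thiourea standard.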

[3] = target: Urease (Canavalia ensiformis) (UniProt P07374); assay: Inhibition of Jack bean urease using urea as substrate assessed as production of ammonia at 100 ug/ml after 15 mins
Urease (Canavalia ensiformis), sequence (P07374 whole entry, looked up): as the sequence (P07374 whole entry) above
Summary of the method: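 Jack bean urease with buffer (100 mM urea, 0.01 M K2HPO4, 1 mM EDTA, 0.01 M LiCl, pH 8.2) and compound, 15 min at room temperature. Ammonia read by indophenol method (phenol/nitroprusside plus NaOH/NaOCl), A625 after 20 min. % inhibition = 100 − (OD test/OD control)×100. Thiourea as standard; triplicates.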

| Structure (SMILES) | MIC (Candida albicans) | MIC (Bacillus cereus) | MIC (Saccharomyces cerevisiae) | MIC (Staphylococcus aureus) | MIC (Pseudomonas aeruginosa) | MIC (Enterococcus faecalis) | MIC [1] | MIC [2] | IC50 (Urease) [µM] | inhibition [3] [%] |
| --- | --- | --- | --- | --- | --- | --- | --- | --- | --- | --- |
| CCNC(=S)Nc1ccc(N2CCN(c3cc4c(cc3F)c(=O)c(C(=O)O)cn4CC)CC2)c(F)c1 | 250 µg/mL (≈ 485 µM) | inactive | 250 µg/mL (≈ 485 µM) | inactive | inactive | inactive | inactive | inactive | – | – |
| CCn1cc(C(=O)O)c(=O)c2cc(F)c(N3CCN(c4ccc(/N=c5\sc(-c6ccc(Cl)cc6)cn5Cc5ccccc5)cc4F)CC3)cc21 | 250 µg/mL (≈ 351 µM) | inactive | 250 µg/mL (≈ 351 µM) | inactive | inactive | 250 µg/mL (≈ 351 µM) | inactive | inactive | – | – |
| CCn1cc(-c2ccc(Cl)cc2)s/c1=N\c1ccc(N2CCN(c3cc4c(cc3F)c(=O)c(C(=O)O)cn4CC)CC2)c(F)c1 | inactive | 1000 µg/mL (≈ 1540 µM) | inactive | inactive | inactive | inactive | inactive | inactive | – | – |
| CCn1cc(C(=O)O)c(=O)c2cc(F)c(N3CCN(c4ccc(/N=C5\SC(=O)CN5Cc5ccccc5)cc4F)CC3)cc21 | 250 µg/mL (≈ 405 µM) | 125 µg/mL (≈ 202 µM) | 250 µg/mL (≈ 405 µM) | 125 µg/mL (≈ 202 µM) | inactive | 125 µg/mL (≈ 202 µM) | 62.5 µg/mL (≈ 101 µM) | 62.5 µg/mL (≈ 101 µM) | – | – |
| COc1ccc(/C=N\NC(=O)CN2CCN(c3ccccc3OC)CC2)cc1O | 62.5 µg/mL (≈ 157 µM) | 31.3 µg/mL (≈ 78.6 µM) | 31.3 µg/mL (≈ 78.6 µM) | 31.3 µg/mL (≈ 78.6 µM) | 31.3 µg/mL (≈ 78.6 µM) | 15.6 µg/mL (≈ 39.2 µM) | 31.3 µg/mL (≈ 78.6 µM) | 31.3 µg/mL (≈ 78.6 µM) | – | – |
| CCn1cc(C(=O)O)c(=O)c2cc(F)c(N3CCN(c4ccc([N+](=O)[O-])cc4F)CC3)cc21 | inactive | inactive | inactive | inactive | inactive | inactive | 31.5 µg/mL (≈ 68.7 µM) | inactive | – | – |
| CN[C@@H]1[C@H](O[C@H]2[C@H](O[C@H]3[C@H](O)[C@@H](O)[C@H](N=C(N)N)[C@@H](O)[C@@H]3N=C(N)N)O[C@@H](C)[C@]2(O)C=O)O[C@@H](CO)[C@H](O)[C@H]1O [STREPTOMYCIN] | – | – | – | – | – | – | – | 4 µg/mL (≈ 6.88 µM) | – | – |
| COc1ccccc1N1CCN(CC(=O)N/N=C\c2ccccc2O)CC1 | 250 µg/mL (≈ 679 µM) | 31.3 µg/mL (≈ 85 µM) | 62.5 µg/mL (≈ 170 µM) | 31.3 µg/mL (≈ 85 µM) | 62.5 µg/mL (≈ 170 µM) | 15.6 µg/mL (≈ 42.3 µM) | 31.3 µg/mL (≈ 85 µM) | 31.3 µg/mL (≈ 85 µM) | – | – |
| CCn1cc(C(=O)O)c(=O)c2cc(F)c(N3CCN(c4ccc(NC(=O)NCc5ccccc5)cc4F)CC3)cc21 | 500 µg/mL (≈ 890 µM) | 500 µg/mL (≈ 890 µM) | 250 µg/mL (≈ 445 µM) | 500 µg/mL (≈ 890 µM) | inactive | 500 µg/mL (≈ 890 µM) | inactive | inactive | – | – |
| CCn1cc(C(=O)O)c(=O)c2cc(F)c(N3CCN(C(=O)CSc4nnc(CN5CCN(c6ccccc6OC)CC5)n4-c4ccccc4)CC3)cc21 | – | – | – | – | – | – | – | – | 27.7 | 86.2 |
| OC(Cn1cncn1)(Cn1cncn1)c1ccc(F)cc1F [FLUCONAZOLE] | < 8 µg/mL | – | < 8 µg/mL | – | – | – | – | – | – | – |
| NC(N)=S [THIOUREA] | – | – | – | – | – | – | – | – | 678 | – |
| CCn1cc(C(=O)O)c(=O)c2cc(F)c(N3CCN(c4ccc(NC(=S)NCCCN5CCOCC5)cc4F)CC3)cc21 | inactive | 125 µg/mL (≈ 203 µM) | inactive | 15.6 µg/mL (≈ 25.4 µM) | 500 µg/mL (≈ 813 µM) | 31.2 µg/mL (≈ 50.8 µM) | 62.5 µg/mL (≈ 102 µM) | inactive | – | – |
| CCn1cc(C(=O)O)c(=O)c2cc(F)c(N3CCN(c4ccc(N)cc4F)CC3)cc21 | inactive | < 1.9 µg/mL | inactive | < 1.9 µg/mL | 7.81 µg/mL (≈ 18.2 µM) | < 1.9 µg/mL | < 1.9 µg/mL | 1.95 µg/mL (≈ 4.55 µM) | – | – |
| CCN1CC(=O)S/C1=N\c1ccc(N2CCN(c3cc4c(cc3F)c(=O)c(C(=O)O)cn4CC)CC2)c(F)c1 | 250 µg/mL (≈ 450 µM) | 250 µg/mL (≈ 450 µM) | 250 µg/mL (≈ 450 µM) | 250 µg/mL (≈ 450 µM) | inactive | 250 µg/mL (≈ 450 µM) | inactive | inactive | – | – |
| CCn1cc(C(=O)O)c(=O)c2cc(F)c(N3CCN(C(=O)CCl)CC3)cc21 | inactive | 0.21 µg/mL (≈ 0.531 µM) | inactive | 0.21 µg/mL (≈ 0.531 µM) | 15.6 µg/mL (≈ 39.4 µM) | 0.21 µg/mL (≈ 0.531 µM) | 1.7 µg/mL (≈ 4.29 µM) | 0.42 µg/mL (≈ 1.06 µM) | – | – |
| CC1(C)S[C@@H]2[C@H](NC(=O)[C@H](N)c3ccccc3)C(=O)N2[C@H]1C(=O)O [AMPICILLIN] | – | 15 µg/mL (≈ 42.9 µM) | – | 35 µg/mL (≈ 100 µM) | > 128 µg/mL | 10 µg/mL (≈ 28.6 µM) | 18 µg/mL (≈ 51.5 µM) | – | – | – |
| CCn1cc(C(=O)O)c(=O)c2cc(F)c(N3CCN(c4ccc(NC(=S)NCc5ccccc5)cc4F)CC3)cc21 | inactive | < 1.9 µg/mL | inactive | < 1.9 µg/mL | 31.5 µg/mL (≈ 54.5 µM) | < 1.9 µg/mL | < 1.9 µg/mL | 0.97 µg/mL (≈ 1.68 µM) | – | – |
